# From ChEMBL document CHEMBL4024710, “Discovery of novel 1,2,3,4-tetrahydrobenzo[4, 5]thieno[2, 3-c]pyridine derivatives as potent and selective CYP17 inhibitors” (Eur J Med Chem, 2017)
# Tests used:
# [1] = molecular target: T1, Steroid 17-alpha-hydroxylase/17,20 lyase (Rattus norvegicus, UniProt P11715); assay: Inhibition of CYP17 in Sprague-Dawley rat testes microsomes using 17-alpha hydroxyprogesterone as substrate and NADPH as cofactor pretreated for 5 mins followed by substrate and cofactor addition after 60 mins by LC/Ms analysis; parameters: species or system Testis
# T1 sequence (P11715 whole entry): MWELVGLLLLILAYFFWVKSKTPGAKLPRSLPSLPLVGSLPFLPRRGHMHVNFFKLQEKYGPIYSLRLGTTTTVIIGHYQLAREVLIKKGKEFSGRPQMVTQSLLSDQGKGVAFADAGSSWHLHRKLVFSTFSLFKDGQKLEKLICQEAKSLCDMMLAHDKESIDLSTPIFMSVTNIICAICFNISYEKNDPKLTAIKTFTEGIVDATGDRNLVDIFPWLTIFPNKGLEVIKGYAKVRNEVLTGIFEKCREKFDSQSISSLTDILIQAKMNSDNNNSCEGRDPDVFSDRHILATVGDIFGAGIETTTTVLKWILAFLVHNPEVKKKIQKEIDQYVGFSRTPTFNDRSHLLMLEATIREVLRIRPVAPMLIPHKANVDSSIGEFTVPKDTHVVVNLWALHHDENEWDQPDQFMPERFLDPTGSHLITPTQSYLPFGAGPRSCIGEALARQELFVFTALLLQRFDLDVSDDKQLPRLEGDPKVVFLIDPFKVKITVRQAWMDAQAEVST
# Summary of the method: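 Rat testis microsomes from male SD rats weighing 220–250 g, prepared at 4 °C by differential centrifugation (9000 g, then 105,000 g pellet). 2 µg protein in 0.05 M phosphate pH 7.5 preincubated with inhibitor 5 min at 25 °C. Started with 10 µM 17α-hydroxyprogesterone plus 4.2 mM NADPH, 60 min at 25 °C, stopped with methanol. Androstenedione measured by LC/MS; IC50 is the mean of at least three experiments.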
# [2] = molecular target: T2, Steroid 17-alpha-hydroxylase/17,20 lyase (Homo sapiens, UniProt P05093); assay: Inhibition of recombinant human CYP17 expressed in human A549 cell membranes using 17-alpha hydroxyprogesterone as substrate and NADPH as cofactor pretreated for 5 mins followed by substrate and cofactor addition after 60 mins by LC/MS analysis
# T2 sequence (P05093 whole entry): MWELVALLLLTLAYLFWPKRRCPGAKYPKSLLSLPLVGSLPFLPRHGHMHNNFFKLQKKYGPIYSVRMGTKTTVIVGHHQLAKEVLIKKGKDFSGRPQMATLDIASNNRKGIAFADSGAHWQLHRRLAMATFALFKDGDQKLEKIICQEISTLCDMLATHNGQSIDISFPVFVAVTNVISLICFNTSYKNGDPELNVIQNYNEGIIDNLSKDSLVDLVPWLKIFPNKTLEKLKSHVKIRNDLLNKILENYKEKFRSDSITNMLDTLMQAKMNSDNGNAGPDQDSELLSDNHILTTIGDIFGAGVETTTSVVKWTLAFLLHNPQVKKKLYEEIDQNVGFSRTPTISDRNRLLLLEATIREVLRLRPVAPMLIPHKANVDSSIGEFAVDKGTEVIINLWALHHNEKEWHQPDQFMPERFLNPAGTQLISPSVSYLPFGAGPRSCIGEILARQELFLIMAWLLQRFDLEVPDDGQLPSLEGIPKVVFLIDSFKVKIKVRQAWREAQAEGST
# Summary of the method: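 Enzyme source was purified membranes of A549 cells expressing human CYP17 from an adenoviral vector. 2 µg membrane protein in 0.05 M phosphate pH 7.5 with inhibitor, preincubated 5 min at 25 °C. Reaction started with 10 µM 17α-hydroxyprogesterone and 4.2 mM NADPH, run 60 min at 25 °C, methanol stop. Androstenedione quantified by LC/MS; IC50 is the mean of at least three experiments.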
# Cytochrome P450 3A4 = Cytochrome P450 3A4 (Homo sapiens, UniProt P08684); assay: Inhibition of human hepatic CYP3A4; format: ADME
# Cytochrome P450 3A4, sequence (P08684 whole entry): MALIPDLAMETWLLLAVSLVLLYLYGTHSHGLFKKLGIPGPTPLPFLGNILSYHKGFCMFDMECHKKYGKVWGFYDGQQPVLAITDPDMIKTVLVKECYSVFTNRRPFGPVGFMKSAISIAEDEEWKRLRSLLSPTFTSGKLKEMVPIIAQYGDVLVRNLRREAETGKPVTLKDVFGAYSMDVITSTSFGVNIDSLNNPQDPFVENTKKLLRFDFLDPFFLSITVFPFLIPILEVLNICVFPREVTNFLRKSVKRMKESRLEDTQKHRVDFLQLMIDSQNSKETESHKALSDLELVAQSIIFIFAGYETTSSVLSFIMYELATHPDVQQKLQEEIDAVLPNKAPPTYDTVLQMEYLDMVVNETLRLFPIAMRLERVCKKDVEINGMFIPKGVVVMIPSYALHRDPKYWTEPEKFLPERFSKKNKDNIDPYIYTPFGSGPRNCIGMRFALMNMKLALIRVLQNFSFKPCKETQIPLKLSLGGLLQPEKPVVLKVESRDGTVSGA
# CYP1A2 [3] = molecular target: T3, CYP1A2 (Homo sapiens, UniProt P05177); assay: Inhibition of human hepatic CYP1A2 at 1 uM relative to control; format: ADME
# T3 sequence (P05177 whole entry): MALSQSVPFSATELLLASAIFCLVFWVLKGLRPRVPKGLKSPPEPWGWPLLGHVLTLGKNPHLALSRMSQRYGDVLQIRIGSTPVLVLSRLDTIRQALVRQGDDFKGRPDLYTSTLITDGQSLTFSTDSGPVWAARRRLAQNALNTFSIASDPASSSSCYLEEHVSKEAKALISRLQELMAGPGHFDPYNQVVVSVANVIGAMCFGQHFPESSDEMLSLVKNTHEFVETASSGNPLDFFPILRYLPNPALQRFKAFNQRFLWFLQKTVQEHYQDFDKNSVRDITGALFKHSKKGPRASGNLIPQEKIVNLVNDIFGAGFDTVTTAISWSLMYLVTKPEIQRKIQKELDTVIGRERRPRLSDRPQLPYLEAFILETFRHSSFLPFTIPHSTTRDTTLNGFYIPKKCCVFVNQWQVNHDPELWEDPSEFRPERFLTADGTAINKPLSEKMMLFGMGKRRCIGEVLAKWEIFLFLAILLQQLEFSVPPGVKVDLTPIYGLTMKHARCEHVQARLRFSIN
# CYP1A2 [4] = molecular target: T3, CYP1A2; assay: Inhibition of human hepatic CYP1A2 at 10 uM relative to control; format: ADME
# CYP2C9 [5] = molecular target: T4, CYP2C9 (Homo sapiens, UniProt P11712); assay: Inhibition of human hepatic CYP2C9 at 1 uM relative to control; format: ADME
# T4 sequence (P11712 whole entry): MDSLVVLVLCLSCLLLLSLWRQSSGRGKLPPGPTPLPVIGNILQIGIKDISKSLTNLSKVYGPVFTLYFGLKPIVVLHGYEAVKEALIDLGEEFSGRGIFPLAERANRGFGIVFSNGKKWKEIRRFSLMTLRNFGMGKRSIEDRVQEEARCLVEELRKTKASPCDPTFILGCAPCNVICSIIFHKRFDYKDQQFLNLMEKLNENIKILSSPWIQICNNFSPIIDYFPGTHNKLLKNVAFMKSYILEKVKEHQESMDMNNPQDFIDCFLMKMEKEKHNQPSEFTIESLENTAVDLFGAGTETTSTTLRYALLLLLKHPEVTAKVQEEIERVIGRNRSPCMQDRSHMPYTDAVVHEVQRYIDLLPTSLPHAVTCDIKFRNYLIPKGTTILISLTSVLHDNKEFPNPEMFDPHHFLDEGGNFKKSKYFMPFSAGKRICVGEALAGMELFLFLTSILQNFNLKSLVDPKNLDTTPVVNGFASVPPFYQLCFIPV
# CYP2C9 [6] = molecular target: T4, CYP2C9; assay: Inhibition of human hepatic CYP2C9 at 10 uM relative to control; format: ADME
# CYP2C19 [7] = molecular target: T5, CYP2C19 (Homo sapiens, UniProt P33261); assay: Inhibition of human hepatic CYP2C19 at 1 uM relative to control; format: ADME
# T5 sequence (P33261 whole entry): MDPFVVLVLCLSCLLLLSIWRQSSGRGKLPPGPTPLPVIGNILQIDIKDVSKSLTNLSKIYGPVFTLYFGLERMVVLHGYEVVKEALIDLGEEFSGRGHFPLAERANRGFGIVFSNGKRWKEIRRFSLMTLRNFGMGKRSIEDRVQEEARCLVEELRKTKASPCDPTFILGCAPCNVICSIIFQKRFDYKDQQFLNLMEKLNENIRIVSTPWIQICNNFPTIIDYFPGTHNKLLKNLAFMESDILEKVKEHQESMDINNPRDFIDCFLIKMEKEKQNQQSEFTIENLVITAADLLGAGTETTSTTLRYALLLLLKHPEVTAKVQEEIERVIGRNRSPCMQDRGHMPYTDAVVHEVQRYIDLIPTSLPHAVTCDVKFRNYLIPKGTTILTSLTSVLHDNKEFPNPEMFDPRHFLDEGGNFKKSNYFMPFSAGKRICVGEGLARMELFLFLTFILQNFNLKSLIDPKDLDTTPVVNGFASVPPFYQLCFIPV
# CYP2C19 [8] = molecular target: T5, CYP2C19; assay: Inhibition of human hepatic CYP2C19 at 10 uM relative to control; format: ADME
# CYP2D6 [9] = molecular target: T6, CYP2D6 (Homo sapiens, UniProt P10635); assay: Inhibition of human hepatic CYP2D6 at 1 uM relative to control; format: ADME
# T6 sequence (P10635 whole entry): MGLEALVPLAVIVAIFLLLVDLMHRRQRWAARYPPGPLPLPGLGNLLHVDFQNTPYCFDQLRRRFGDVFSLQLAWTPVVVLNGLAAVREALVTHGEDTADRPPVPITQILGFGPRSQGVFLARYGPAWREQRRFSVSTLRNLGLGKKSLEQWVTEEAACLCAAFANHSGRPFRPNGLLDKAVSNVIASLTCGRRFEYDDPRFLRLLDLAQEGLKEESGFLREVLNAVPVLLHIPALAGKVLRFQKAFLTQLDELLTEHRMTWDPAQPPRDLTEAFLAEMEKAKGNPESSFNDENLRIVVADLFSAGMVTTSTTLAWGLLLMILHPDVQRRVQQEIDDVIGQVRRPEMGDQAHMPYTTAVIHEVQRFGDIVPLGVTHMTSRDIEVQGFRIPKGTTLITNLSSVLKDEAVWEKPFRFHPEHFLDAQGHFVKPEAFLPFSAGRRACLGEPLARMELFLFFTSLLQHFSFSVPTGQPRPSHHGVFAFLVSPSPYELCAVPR
# CYP2D6 [10] = molecular target: T6, CYP2D6; assay: Inhibition of human hepatic CYP2D6 at 10 uM relative to control; format: ADME
# [11] = molecular target: T2, Steroid 17-alpha-hydroxylase/17,20 lyase; assay: Potency index, ratio of abiraterone IC50 to compound IC50 for recombinant human CYP17 expressed in human A549 cell membranes; format: cell-based
# Summary of the method: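 Human CYP17 came from purified membranes of A549 cells expressing the cloned gene through an adenoviral system. 2 µg membrane protein was preincubated with inhibitor in 0.05 M phosphate buffer, pH 7.5, at 25 °C for 5 min. The reaction was started with 10 µM 17α-hydroxyprogesterone and 4.2 mM NADPH, run 60 min at 25 °C and stopped with methanol. Androstenedione was quantified by LC/MS.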
# Rattus norvegicus = assay: Suppression of serum testosterone levels in po dosed Sprague-Dawley rat administered as single dose measured up to 24 hrs post dose by ELISA; format: functional, organism-based
# Summary of the method: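 Serum was sampled before dosing and at 2, 4, 8 and 24 h. Testosterone was measured by ELISA and expressed as % of the mean pretreatment value; mean ± SEM, n = 6.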
# [12] = molecular target: T2, Steroid 17-alpha-hydroxylase/17,20 lyase; assay: Residual CYP17 activity in human NCI-H295R cells assessed as testosterone production at 1 uM measured after 72 hrs relative to control
structure (smiles),measurement,setting,value
CNC(=O)c1ccc2sc3c(c2c1)CCN(Cc1cccnc1)C3,IC50,[1],> 1000 nM
CC(C)c1ccncc1CN1CCc2c(sc3ccc(F)cc23)C1,IC50,[1],535 nM
Brc1ccc2sc3c(c2c1)CCN(Cc1cccnc1)C3,IC50,[1],517 nM
Fc1ccc2sc3c(c2c1)CCN(Cc1cccnc1)C3,IC50,[1],28.1 nM
same,IC50,[2],29 nM
same,IC50,Cytochrome P450 3A4,7900 nM
same,inhibition at 1 µM,CYP1A2 [3],20.6%
same,inhibition at 10 µM,CYP1A2 [4],71.6%
same,inhibition at 1 µM,CYP2C9 [5],6.6%
same,inhibition at 10 µM,CYP2C9 [6],53.2%
same,inhibition at 1 µM,CYP2C19 [7],47.3%
same,inhibition at 10 µM,CYP2C19 [8],92.5%
same,inhibition at 1 µM,CYP2D6 [9],37.5%
same,inhibition at 10 µM,CYP2D6 [10],83.7%
Fc1cncc(CN2CCc3c(sc4ccc(F)cc34)C2)c1,IC50,[1],56.5 nM
same,IC50,[2],45.4 nM
same,IC50,Cytochrome P450 3A4,9030 nM
same,inhibition at 1 µM,CYP1A2 [3],10.6%
same,inhibition at 10 µM,CYP1A2 [4],69.5%
same,inhibition at 1 µM,CYP2C9 [5],0%
same,inhibition at 10 µM,CYP2C9 [6],51.6%
same,inhibition at 1 µM,CYP2C19 [7],5.3%
same,inhibition at 10 µM,CYP2C19 [8],61.3%
same,inhibition at 1 µM,CYP2D6 [9],50.8%
same,inhibition at 10 µM,CYP2D6 [10],62.5%
Fc1ccc2sc3c(c2c1)CCN(Cc1cncnc1)C3,IC50,[1],80.6 nM
Fc1ccc2sc3c(c2c1)CCN(Cc1cncc2ccccc12)C3,IC50,[1],390 nM
Fc1ccc2sc3c(c2c1)CCN(Cc1cnccc1C1CC1)C3,IC50,[1],61.1 nM
Clc1ccc2sc3c(c2c1)CCN(Cc1cccnc1)C3,IC50,[1],449 nM
C=C(C)c1ccncc1CN1CCc2c(sc3ccc(F)cc23)C1,IC50,[1],980 nM
c1cncc(CN2CCc3c(sc4ccccc34)C2)c1,IC50,[1],28.1 to 54.9 nM
Fc1ccc2sc3c(c2c1)CCN(Cc1ccncc1)C3,IC50,[1],> 1000 nM
c1cncc(CN2CCc3c([nH]c4ccccc34)C2)c1,IC50,[1],229 nM
Oc1ccc2sc3c(c2c1)CCN(Cc1cccnc1)C3,IC50,[1],20.9 nM
same,IC50,[2],23.7 nM
same,IC50,Cytochrome P450 3A4,5280 nM
same,inhibition at 1 µM,CYP1A2 [3],25.4%
same,inhibition at 10 µM,CYP1A2 [4],71.2%
same,inhibition at 1 µM,CYP2C9 [5],0%
same,inhibition at 10 µM,CYP2C9 [6],17.5%
same,inhibition at 1 µM,CYP2C19 [7],7.9%
same,inhibition at 10 µM,CYP2C19 [8],71.6%
same,inhibition at 1 µM,CYP2D6 [9],1.3%
same,inhibition at 10 µM,CYP2D6 [10],18.9%
Fc1ccc2sc3c(c2c1)CCN(Cc1cnccc1-c1ccccc1)C3,IC50,[1],> 1000 nM
COc1cncc(CN2CCc3c(sc4ccc(F)cc34)C2)c1,IC50,[1],33.9 nM
same,IC50,[2],45 nM
same,IC50,Cytochrome P450 3A4,6530 nM
same,inhibition at 1 µM,CYP1A2 [3],8.7%
same,inhibition at 10 µM,CYP1A2 [4],61.2%
same,inhibition at 1 µM,CYP2C9 [5],0%
same,inhibition at 10 µM,CYP2C9 [6],53.8%
same,inhibition at 1 µM,CYP2C19 [7],0%
same,inhibition at 10 µM,CYP2C19 [8],84.9%
same,inhibition at 1 µM,CYP2D6 [9],21.7%
same,inhibition at 10 µM,CYP2D6 [10],76.1%
Cc1ccc2sc3c(c2c1)CCN(Cc1cccnc1)C3,IC50,[1],257 nM
Cc1ccncc1CN1CCc2c(sc3ccc(F)cc23)C1,IC50,[1],15.8 nM
same,IC50,[2],20.1 nM
same,Ratio IC50,[11],1.5
same,IC50,Cytochrome P450 3A4,8560 nM
same,inhibition at 1 µM,CYP1A2 [3],16.3%
same,inhibition at 10 µM,CYP1A2 [4],62.2%
same,inhibition at 1 µM,CYP2C9 [5],0%
same,inhibition at 10 µM,CYP2C9 [6],21.8%
same,inhibition at 1 µM,CYP2C19 [7],11.7%
same,inhibition at 10 µM,CYP2C19 [8],65.2%
same,inhibition at 1 µM,CYP2D6 [9],12%
same,inhibition at 10 µM,CYP2D6 [10],56.8%
same,Activity,Rattus norvegicus,Dose-dependent effect
same,residual activity at 1 µM,[12],52%
O=C(c1cccnc1)N1CCc2c(sc3ccc(F)cc23)C1,IC50,[1],> 1000 nM
CC(=O)Nc1ccc2sc3c(c2c1)CCN(Cc1cccnc1)C3,IC50,[1],> 1000 nM
CC1(C)OB(c2ccc3sc4c(c3c2)CCN(Cc2cccnc2)C4)OC1(C)C,IC50,[1],115 nM
COc1ccc2sc3c(c2c1)CCN(Cc1cccnc1)C3,IC50,[1],> 1000 nM
N#Cc1ccc2sc3c(c2c1)CCN(Cc1cccnc1)C3,IC50,[1],257 nM
C[C@]12CC[C@H](O)CC1=CC[C@@H]1[C@@H]2CC[C@]2(C)C(c3cccnc3)=CC[C@@H]12 [ABIRATERONE],IC50,[1],24.7 nM
same,inhibition at 1 µM,CYP1A2 [3],34%
same,inhibition at 10 µM,CYP1A2 [4],92.5%
same,inhibition at 1 µM,CYP2C9 [5],31.6%
same,inhibition at 10 µM,CYP2C9 [6],82.5%
same,inhibition at 1 µM,CYP2C19 [7],39.6%
same,inhibition at 10 µM,CYP2C19 [8],91.6%
same,inhibition at 1 µM,CYP2D6 [9],10.4%
same,inhibition at 10 µM,CYP2D6 [10],78.5%
same,residual activity at 1 µM,[12],74%
CC(C)(C)OC(=O)Nc1ccc2sc3c(c2c1)CCN(Cc1cccnc1)C3,IC50,[1],> 1000 nM
Cc1cncc(CN2CCc3c(sc4ccc(F)cc34)C2)c1,IC50,[1],121 nM
Fc1ccc2sc3c(c2c1)CCN(Cc1c[nH]cn1)C3,IC50,[1],29.8 nM
same,IC50,[2],24.3 nM
same,IC50,Cytochrome P450 3A4,685 nM
same,inhibition at 1 µM,CYP1A2 [3],87.9%
same,inhibition at 10 µM,CYP1A2 [4],99.4%
same,inhibition at 1 µM,CYP2C9 [5],98.5%
same,inhibition at 10 µM,CYP2C9 [6],100%
same,inhibition at 1 µM,CYP2C19 [7],91.2%
same,inhibition at 10 µM,CYP2C19 [8],98.7%
same,inhibition at 1 µM,CYP2D6 [9],35.7%
same,inhibition at 10 µM,CYP2D6 [10],49.6%
Fc1ccc2sc3c(c2c1)CCN(Cc1cnccc1Br)C3,IC50,[1],75.8 nM
